One compound from ChEMBL document CHEMBL5653614, “Rescue of fragile X syndrome phenotypes in Fmr1 KO mice by the small-molecule PAK inhibitor FRAX486” (Proc Natl Acad Sci U S A, 2013) can be followed below.

Data set [1] has as its system Mus musculus. As to the kind of experiment: Protective activity in Fmr1 knockout FVB.129P2-Fmr1tm1Cgr/J mouse assessed as decrease in apical dendritic spine density in layer II/III pyramidal neurons segment 1 at 20 mg/kg, sc and measured after 8 hrs by Golgi-Cox technique analysis. Type of data set: functional, organism-based. An outline of the steps: (§1)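 Adult male WT and Fmr1 KO FVB mice given 20 mg/kg s.c. or vehicle; brains collected 8 h later and Golgi stained. Apical dendrites of layer II/III pyramidal neurons in temporal cortex, originating 50–100 µm from the soma, were divided into ten 10-µm segments and spines counted. 40–60 neurons from 4–6 mice per group; one-way ANOVA.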

Data set [2] is described as follows: Drug concentration in FVB.129P2 mouse brain at 20 mg/kg,sc and measured from 8 to 18 hrs by LC-MS/MS analysis. The data set is classed as ADME, organism-based. Conditions: in vivo, time 8-18 hrs. An outline of the steps:
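WT FVB.129P2 mice got one s.c. injection of 20 mg/kg (2 mg/mL in 20% hydroxypropyl-β-cyclodextrin). Blood and forebrain were collected at time points from 15 min to 24 h. Forebrain was weighed, snap-frozen and homogenized in 2 volumes of cold PBS. Drug quantified by LC-MS/MS. n = 2–3, mean ± SEM.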

Data set [3] is described as follows: Drug uptake in FVB.129P2 mouse plasma at 20 mg/kg,sc for 5 days and measured after 24 hrs by LC-MS/MS analysis. Conditions: in vivo, 120 h, time 5 day. Type of data set: ADME, organism-based. An outline of the steps:
(§2)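 Mice dosed s.c. at 20 mg/kg once daily for up to 5 d; plasma and forebrain sampled 24 h after the last injection. Brain homogenized in 2 volumes of cold PBS; levels measured by LC-MS/MS. n = 3–4, mean ± SEM.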

The test system of data set [4] is Mus musculus. Nature of the data set: Anti-seizure activity against 124dB loud auditory stimulus induced Fmr1 knockout FVB.129P2-Fmr1tm1Cgr/J mouse model of audiogenic seizure assessed as decrease in sound-induced death due to respiratory arrest at 10 to 30 mg/kg,sc for 8 hrs followed by audiogenic seizure induction by audiogenic seizure assay. Type of data set: functional, organism-based. The note with it: dose 10-30 mg/kg. An outline of the steps:
(§3)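 Adult male mice (10–17 wk). Single s.c. dose (0, 10, 20 or 30 mg/kg) in 20% (wt/vol) hydroxypropyl-β-cyclodextrin vehicle; AGS induced 8 h later. Mouse acclimated 2 min in a clear acrylic two-chamber box, then exposed to a 124 dB sound. Scored as percentage of animals showing each sequential phase (wild running, seizure, death by respiratory arrest); χ2 test against vehicle.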

Data set [5] addresses Serine/threonine-protein kinase PAK 2 (Homo sapiens, UniProt Q13177). As to the kind of experiment: Inhibition of PAK2 (unknown origin) by Z'-LYTE functional assay. An outline of the steps:
(§4)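 Full-length PAK isoforms phosphorylating an optimized peptide substrate in a Z-LYTE biochemical kinase assay, 10-point inhibitor titration. Duplicates (n = 2, mean ± SEM) plotted semilog; IC50 from a variable-slope sigmoidal dose–response fit.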

Data set [6] deals with Mus musculus. Nature of the data set: Anti-seizure activity against 124dB loud auditory stimulus induced Fmr1 FVB.129P2-Pde6b+ Tyr c-ch/AntJ wild type mouse model of audiogenic seizure assessed as decrease in sound-induced death due to respiratory arrest at 20 mg/kg,sc for 8 hrs followed by audiogenic seizure induction by audiogenic seizure assay. Type of data set: functional, organism-based. In short, it runs like this: as §3

In data set [7] the test system is Mus musculus. As to the kind of experiment: Protective activity in Fmr1 knockout FVB.129P2-Fmr1tm1Cgr/J mouse assessed as decrease in apical dendritic spine density in layer II/III pyramidal neurons segment 3 at 20 mg/kg, sc and measured after 8 hrs by Golgi-Cox technique analysis. Type of data set: functional, organism-based. In short, it runs like this:
as §1

Data set [8] concerns Mus musculus. As to the kind of experiment: Protective activity in FVB.129P2-Pde6b+ Tyr c-ch/AntJ wild type mouse assessed as increase in testicular weight at 20 mg/kg, sc for 21 days. Type of data set: functional, organism-based. The note with it: time 21.0 day.
Data set [9] has as its system Mus musculus. Nature of the data set: Protective activity in FVB.129P2-Pde6b+ Tyr c-ch/AntJ wild type mouse assessed as motor coordination at 20 mg/kg, sc and measured for 4 to 5.25 hrs by rotarod test. The data set is classed as functional, organism-based. The note with it: time 4-5.25 hrs. In short, it runs like this:
(§5)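 Adult male WT and Fmr1 KO mice tested 4–5.5 h after s.c. 20 mg/kg or vehicle. Latency to fall or jump off the rotating cylinder recorded (max 3 min). Three trials per mouse, 30–40 min apart; per-mouse average latency compared.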
Background: The rotarod test checks motor coordination on a turning rod.

Data set [10] has as its system Mus musculus. As to the kind of experiment: Anti-seizure activity against 124dB loud auditory stimulus induced Fmr1 knockout FVB.129P2-Fmr1tm1Cgr/J mouse model of audiogenic seizure assessed as decrease in sound-induced seizure at 10 mg/kg,sc for 5 days followed by audiogenic seizure induction after 8 hrs post-treatment by audiogenic seizure assay (Rvb=96%). Type of data set: functional. Further details: scale not given: the % may be the effect or the level left. The note with it: time 5 day. In short, it runs like this:
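Adult male Fmr1 KO mice given 10 or 20 mg/kg s.c. daily for 5 d in 20% hydroxypropyl-β-cyclodextrin vehicle. AGS assay run 8 h after the final injection: 2 min acclimation in an acrylic chamber, then a 124 dB auditory stimulus. Incidence of wild running and seizure recorded; χ2 comparison with vehicle.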

Data set [11] addresses Serine/threonine-protein kinase PAK 3 (Homo sapiens, UniProt O75914). Nature of the data set: Inhibition of PAK3 (unknown origin) by Z'-LYTE functional assay. In short, it runs like this: as §4
For data set [12], the system named is Mus musculus. Nature of the data set: Anti-seizure activity against 124dB loud auditory stimulus induced Fmr1 knockout FVB.129P2-Fmr1tm1Cgr/J mouse model of audiogenic seizure assessed as decrease in sound-induced seizure at 30 mg/kg,sc for 8 hrs followed by audiogenic seizure induction by audiogenic seizure assay (Rvb=100%). Also noted: scale not given: the % may be the effect or the level left. Type of data set: functional. An outline of the steps: as §3

The subject of data set [13] is Mus musculus. As to the kind of experiment: Protective activity in Fmr1 knockout FVB.129P2-Fmr1tm1Cgr/J mouse model of Fragile X syndrome assessed as decrease in horizontal movements at 20 mg/kg, sc for 5 days and measured for 30 mins by open field assay. The data set is classed as functional, organism-based. Conditions: time 5.0 day. An outline of the steps:
(§6)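 Adult male WT and Fmr1 KO mice dosed s.c. at 20 mg/kg or vehicle for 5 d; tested 4–5.5 h after dosing. Single mouse in a novel open field for 30 min, tracked by infrared sensors in 1-min bins; bar-graph values averaged over minutes 18–30. Mice beyond 2 SD in total distance, or immobile for 5 consecutive minutes, were excluded.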

Data set [14] deals with Mus musculus. As to the kind of experiment: Protective activity in FVB.129P2-Pde6b+ Tyr c-ch/AntJ wild type mouse assessed as decrease in horizontal movements at 20 mg/kg, sc for 5 days and measured for 30 mins by open field assay. The data set is classed as functional, organism-based. Conditions: time 5.0 day. An outline of the steps: as §6
Data set [15] relates to Mus musculus. Nature of the data set: Protective activity in Fmr1 knockout FVB.129P2-Fmr1tm1Cgr/J mouse model of Fragile X syndrome assessed as balance on accelerating rotarod at 20 mg/kg, sc and measured for 4 to 5.25 hrs by rotarod test. Type of data set: functional, organism-based. Conditions: time 4-5.25 hrs. An outline of the steps:
as §5

Data set [16] relates to Mus musculus. As to the kind of experiment: Protective activity in FVB.129P2-Pde6b+ Tyr c-ch/AntJ wild type mouse assessed as decrease in distance travelled at 20 mg/kg, sc for 5 days and measured during 18 to 30 mins by open field assay. Conditions: time 5.0 day. The data set is classed as functional, organism-based. In short, it runs like this:
as §6

For data set [17], the system named is Mus musculus. Nature of the data set: Protective activity in Fmr1 knockout FVB.129P2-Fmr1tm1Cgr/J mouse assessed as decrease in apical dendritic spine density in layer II/III pyramidal neurons segment 6 at 20 mg/kg, sc and measured after 8 hrs by Golgi-Cox technique analysis. The data set is classed as functional, organism-based. An outline of the steps: as §1

Data set [18] can be described thus: Drug uptake in FVB.129P2 mouse brain at 20 mg/kg,sc for 5 days and measured after 24 hrs by LC-MS/MS analysis. The data set is classed as ADME, organism-based. The note with it: in vivo, 120 h, time 5 day. An outline of the steps:
as §2

Data set [19] is described as follows: Toxicity in FVB.129P2-Pde6b+ Tyr c-ch/AntJ wild type mouse assessed as body weight change at 20 mg/kg,sc for 21 days. Type of data set: organism-based. The note with it: in vivo, 504 h, time 21 day.

pIC50: −log10 of the molar value. The source made the active and inactive calls. No cut-off for these calls is given here.

Serine/threonine-protein kinase PAK 2, sequence (Q13177 whole entry, canonical isoform): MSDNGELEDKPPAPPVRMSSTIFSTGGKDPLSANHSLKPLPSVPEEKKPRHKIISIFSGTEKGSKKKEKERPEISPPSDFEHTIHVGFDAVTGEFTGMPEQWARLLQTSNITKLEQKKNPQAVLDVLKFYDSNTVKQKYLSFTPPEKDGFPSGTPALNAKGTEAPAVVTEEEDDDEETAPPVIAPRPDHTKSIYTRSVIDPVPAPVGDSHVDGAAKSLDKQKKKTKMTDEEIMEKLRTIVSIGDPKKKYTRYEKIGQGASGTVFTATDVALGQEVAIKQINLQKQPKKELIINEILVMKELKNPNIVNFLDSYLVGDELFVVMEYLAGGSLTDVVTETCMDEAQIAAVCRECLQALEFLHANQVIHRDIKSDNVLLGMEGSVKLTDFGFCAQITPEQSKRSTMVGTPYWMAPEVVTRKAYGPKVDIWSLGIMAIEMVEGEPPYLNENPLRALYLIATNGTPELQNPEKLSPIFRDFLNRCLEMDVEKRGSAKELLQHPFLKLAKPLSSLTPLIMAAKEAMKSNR
Serine/threonine-protein kinase PAK 3, sequence (O75914 whole entry): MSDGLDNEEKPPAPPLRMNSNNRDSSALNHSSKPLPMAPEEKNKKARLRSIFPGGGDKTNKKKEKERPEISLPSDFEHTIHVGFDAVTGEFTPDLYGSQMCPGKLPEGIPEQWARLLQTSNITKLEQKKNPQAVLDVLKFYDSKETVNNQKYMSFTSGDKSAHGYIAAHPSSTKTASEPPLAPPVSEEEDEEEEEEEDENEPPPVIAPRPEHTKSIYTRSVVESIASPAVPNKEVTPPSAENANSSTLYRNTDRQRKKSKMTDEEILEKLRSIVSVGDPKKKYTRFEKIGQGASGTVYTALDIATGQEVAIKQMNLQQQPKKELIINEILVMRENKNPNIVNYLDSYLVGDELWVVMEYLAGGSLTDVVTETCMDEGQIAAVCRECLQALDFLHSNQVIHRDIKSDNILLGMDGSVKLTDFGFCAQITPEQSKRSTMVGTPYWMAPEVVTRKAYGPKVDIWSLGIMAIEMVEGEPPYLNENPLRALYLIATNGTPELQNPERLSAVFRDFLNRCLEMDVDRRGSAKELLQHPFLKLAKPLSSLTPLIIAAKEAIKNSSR

Regarding `CCn1c(=O)c(-c2ccc(Cl)cc2Cl)cc2cnc(Nc3ccc(N4CCNCC4)c(F)c3)nc21`, the result in the data set on Mus musculus [1], in the data set with Mus musculus [6], in the data set with Mus musculus [8], with Mus musculus [9], in the data set with Mus musculus [15] and in the data set with Mus musculus [17] was inactive. This compound had a Ct in data set [2] of 951 ng/g. Moreover, the Drug uptake result in data set [3] and in [18] was “Active” throughout. Also, the Activity result in the data set on Mus musculus [4] is “Dose-Dependent Effect”; in the data set with Mus musculus [10], 50%; in the data set with Mus musculus [12], 0%; in [19], “Non-Toxic”. The pIC50 (in general, −log10 of the IC50, conventionally taken in molar units) was 7.40 in data set [5] and 7.26 in data set [11]. Also, the outcome in the data set with Mus musculus [7], in the data set on Mus musculus [13], with Mus musculus [14] and with Mus musculus [16] was Active.
